Most compounds without a hit are left out; they make up all but 1.8% or so of the library.
DDE Tn6 FP inh: inhibitors of Tn6 peptide binding to human fibrin DD(E) | inhibition, % at 8.3 µM | AID 720509 | hit rate 0.21% among 370,000 | Fibrin DD(E) TRITC-Tn6 fluorescence polarization displacement | P02675;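 active = inhibition above a per-campaign cutoff: mean of compounds within control limits plus 3 SD, cut at about 15% in these data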
mABHD4 FP: inhibitors of mouse ABHD4. purified mABHD4, FP-Rh probe fluorescence polarization. hit rate 0.54% among 370,000. Q8VD66. inhibition, % at 8.92 µM;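 active = inhibition exceeding the mean over every tested compound plus 3 SD, cut at about 30% in these data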
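Assay system: mABHD4 protein; medium: HEPES pH 7.0, NaCl, Pluronic buffer; dosing: 8.92 µM, single dose; schedule: 45 min + 60 min at 25 °C; signal: FP readout, ex 525 nm / em 598 nm; read-out: normalized percent inhibition of probe labeling; repeats: single replicate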
HTRA1 inh: inhibitors of human serine peptidase HTRA1; Q92743; recombinant HTRA1, FP-rhodamine activity-based probe, fluorescence polarization; inhibition, % at 5.96 µM; hit rate 0.5% among 340,000; AID 504803; in the data active = inhibition above about 36%
SIAE primary: human SIAE inhibition, primary screen; inhibition, % at 9.66 µM; hit rate 0.69% among 370,000; SIAE FP-Rh probe binding, fluorescence polarization;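 active = inhibition above a cutoff: mean of compounds within the control limits plus 3 SD of those, cut at about 17% in these data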
Target sequence (Q9HAT2 whole entry, looked up): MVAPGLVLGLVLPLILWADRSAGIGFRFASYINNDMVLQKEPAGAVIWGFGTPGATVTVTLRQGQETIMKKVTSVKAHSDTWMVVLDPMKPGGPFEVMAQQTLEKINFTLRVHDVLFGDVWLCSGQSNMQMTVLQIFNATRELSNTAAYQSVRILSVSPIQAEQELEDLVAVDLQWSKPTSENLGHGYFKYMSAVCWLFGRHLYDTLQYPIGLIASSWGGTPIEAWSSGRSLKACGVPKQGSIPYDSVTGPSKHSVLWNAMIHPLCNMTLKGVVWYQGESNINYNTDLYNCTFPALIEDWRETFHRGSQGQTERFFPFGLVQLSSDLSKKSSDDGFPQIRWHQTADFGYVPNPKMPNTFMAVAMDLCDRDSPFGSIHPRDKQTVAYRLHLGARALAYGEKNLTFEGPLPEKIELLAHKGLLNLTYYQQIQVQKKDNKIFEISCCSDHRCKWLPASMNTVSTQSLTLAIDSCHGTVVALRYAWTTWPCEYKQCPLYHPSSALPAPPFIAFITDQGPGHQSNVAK
DDE Tn7 FP inh: disrupts Tn7 cyclic peptide binding to fibrin D-Dimer-E complex; inhibition, % at 8.3 µM; P02675; FP displacement of FITC-Tn7 peptide from fibrin DD(E); 0% = median of compound wells per plate; hit rate 0.13% among 370,000; AID 720508;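 active = inhibition above the mean of compounds falling within the control limits plus 3 SD of them, cut at about 14% in these data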
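Measure: % inhibition scaled between sample-field median and high-control FP; Test system: human fibrin DD(E); Quantity: 2 µM final DD(E) protein; Doses: one dose, 8.3 µM nominal; Schedule: compound with protein 10 min, then 3 h after probe, room temperature; Detection: fluorescence polarization; Medium: Tris buffer with calcium and detergent, pH 7.8.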
TCR CD3 inh: inhibitors of human TCR-CD3 interaction; TAMRA-labeled TCR probe fluorescence, biochemical; hit rate 0.37% among 360,000; inhibition, % at 9.4 µM;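 note: recombinant mutant TCR 2C K166C tagged with TAMRA read by polarization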
HTRA1 inh conf: confirmation of human HTRA1 inhibitors. shares compounds with HTRA1 inh. recombinant HTRA1, FP-rhodamine activity-based probe, fluorescence polarization. inhibition, % at 5.96 µM. hit rate 66% among 1,600. AID 540248;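 active = mean inhibition over three repeats above a set limit taken from the earlier primary screen, cut at about 37% in these data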;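 note: inhibitors block probe binding so polarization drops and inhibition rises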
BSA probe FL: counter-screen for TCR-CD3 interaction inhibitors: BSA probe; shares compounds with TCR CD3 inh; TAMRA-labeled BSA probe fluorescence counterscreen; inhibition, % at 9.4 µM; hit rate 10% among 1,200; AID 652035; in the data active = inhibition above about 23%
TCR-CD3 inh conf: confirmation of human TCR-CD3 interaction inhibitors | shares compounds with TCR CD3 inh | inhibition, % at 9.4 µM | hit rate 48% among 1,200 | TAMRA-labeled TCR probe fluorescence binding assay
Tn6 DDE ctr: counter-screen hit for Tn6 peptide-fibrin DD(E) binding disruption. shares compounds with DDE Tn6 FP inh. hit rate 2% among 680. inhibition, % at 8.3 µM. TRITC-Tn6 fluorescence polarization displacement; 0% = median of compound wells, not DMSO. AID 720621;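 active = inhibition above the mean of test compounds lying between the control limits plus 3 SD of those, cut at about 14% in these data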
DDE Tn6 confirm: confirmation of inhibitors of Tn6 binding to human fibrin DD(E); hit rate 10% among 680; FP displacement of TRITC-Tn6 peptide from DD(E); 0% = per-plate median of test wells; inhibition, % at 8.3 µM; shares compounds with DDE Tn6 FP inh;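 active = inhibition above the mean of compounds lying within the control limits plus 3 SD, cut at about 16% in these data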
ABHD4 confirm: ABHD4 (mouse) inhibition, FP confirmation; shares compounds with mABHD4 FP; purified mABHD4, FP-Rh probe fluorescence polarization; inhibition, % at 8.92 µM; hit rate 55% among 1,800; AID 720658;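 active = mean inhibition across replicates above the hit cutoff set in the primary screen, cut at about 30% in these data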
A number is an active result; i = inactive; nt = no result given; ! = not active in a repeat. Cut-off read from the data, not from the text of the source, unless noted: active = inhibition above about 19%; inactive = the rest.

SMILES	DDE Tn6 FP inh	mABHD4 FP	HTRA1 inh	SIAE primary	DDE Tn7 FP inh	TCR CD3 inh	HTRA1 inh conf	ABHD4 confirm	others
CN(C)c1ccc(N/C=C/C(=O)c2ccccc2)cc1	i	46	54	i	i	i	i	i
NS(=O)(=O)c1ccc(N=Nc2c(O)c(C(=O)O)cc3ccccc23)cc1	i	49	45	i	i	i	i	i
Cc1cccc(NC(=O)c2c([N+](=O)[O-])cnn2C)c1	i	i	i	i	i	i	nt	nt
O=C(c1ccc(Cl)cc1[N+](=O)[O-])N1CCN(c2ccccn2)CC1	i	i	i	i	i	i	nt	nt
CCN(CC)c1ccc(/C=N/Nc2ccc(C)cc2)c(O)c1	i	31	42	i	i	i	i	31
C=CCCC1CN(Cc2ccc(OC)cc2)S(=O)(=O)c2c(cccc2N2CCCCC2)O1 (stereo not drawn)	i	i	nt	i	i	i	nt	nt
COc1ccc2noc3c2c1C(=O)c1ccccc1-3	52	54	63	18	i	22	45	i	BSA probe FL=44;TCR-CD3 inh conf=29;Tn6 DDE ctr=53;DDE Tn6 confirm=i
O=C(O)C(Cc1ccccc1)N1C(=O)/C(=C/C=C/c2ccco2)SC1=S (stereo not drawn)	i	42	37	i	i	i	i	i
CCC(C)CNC(=O)CN1C(=O)C2CCCCN2C(=O)c2ccccc21 (stereo not drawn)	i	i	nt	i	i	nt	nt	nt
O=S1(=O)C=CCN1Cc1cn(Cc2ccccc2)nn1	i	i	nt	i	i	nt	nt	nt
Cc1cc(-c2n[nH]c(=S)n2N=Cc2ccc(-c3ccccc3)cc2)n[nH]1	i	i	nt	i	i	nt	nt	nt
CCc1ccc(/C=C/C(=O)c2cc(Br)ccc(=O)c2O)cc1	i	38	67	i	i	i	66	i
O=c1c(O)c(-c2ccccc2)oc2cc(O)cc(O)c12	i	i	i	i	i	i	nt	nt
CC(=O)N(c1ccc2oc(=O)sc2c1)S(=O)(=O)c1ccccc1	i	i	i	i	i	i	nt	nt
COC(=O)c1cc2c(c3c4ccccc4n(S(C)(=O)=O)c13)C(=O)N(Cc1ccccc1)C2	i	i	nt	i	i	i	nt	nt
O=C1CC(N(O)c2ccccc2)C(=O)N1c1cc(Cl)cc(Cl)c1 (stereo not drawn)	i	45	40	i	i	25	i	i	BSA probe FL=i;TCR-CD3 inh conf=i
COC(=O)c1c(C(=O)OC)c2cccc3cc(-c4ccccc4)c4ccc1c4n32	i	36	39	i	i	i	58	35
Cc1ccc(N2C(=O)c3cccc4c(C(=O)O)ccc(c34)C2=O)cc1	i	i	nt	i	i	i	nt	nt
CN1CCc2cccc3c2[C@H]1Cc1ccc(O)c(O)c1-3	i	88	59	18!	i	i	50	i
COc1cccc(C(=O)N2CCCC(c3nc(-c4cccs4)no3)C2)c1 (stereo not drawn)	i	i	i	i	i	i	nt	nt
O=C(Nc1ccc(Br)cc1)OCCN1CCCC12CCC(c1ccccc1)CC2 (stereo not drawn)	i	i	nt	i	i	nt	nt	nt
Oc1cc(O)cc(/C=C/c2ccc(O)c(O)c2)c1	i	32	38	i	i	i	36	i
Cc1cccc(/C=C/C(=O)c2cc(Br)ccc(=O)c2O)c1	i	36	57	i	i	i	59	i
CCOC(=O)CC[C@H]1CC[C@]2(CCCN(S(=O)(=O)C3CCCCC3)C2)O1	i	i	nt	i	i	nt	nt	nt
COC(=O)C[C@@H]1C[C@H]2c3cc(NC(=O)Nc4ccccc4F)ccc3O[C@H]2[C@@H](CO)O1	i	i	nt	i	i	i	nt	nt
SMILES	DDE Tn6 FP inh	mABHD4 FP	HTRA1 inh	SIAE primary	DDE Tn7 FP inh	TCR CD3 inh	HTRA1 inh conf	ABHD4 confirm	others
CCCn1nc([N+](=O)[O-])c(C(C#N)c2nc3ccccc3s2)c(Cl)c1=O (stereo not drawn)	i	78	76	i	i	i	72	98
O=C(c1cc(O)c(O)c([N+](=O)[O-])c1)c1ccccc1F	i	37	48	i	i	i	63	32
C=CCN1C(=O)CSC1=Nc1ccc(O)cc1	i	i	i	i	i	i	nt	nt
Cc1ccc(C)n1-c1ccc(N(C)C)cc1	i	32	38	i	i	i	40	i
Oc1cc(CNC2CCCCC2)c(O)cc1CNC1CCCCC1	i	38	48	i	i	i	64	56
OCc1ccc(O)c2ncccc12	i	i	i	i	i	i	nt	nt
CCn1c(=O)n2n(c1=O)[C@]1(C=C(C)C2)CN(Cc2ccc(OC)cc2OC)C(NC(=O)c2ccccc2)=N1	i	i	nt	i	i	nt	nt	nt
O=[N+]([O-])c1cc(Cl)cc(/C=N/NC(=S)Nc2ccc(S(=O)(=O)N3CCOCC3)cc2)c1O	i	57	62	i	i	42	59	118	BSA probe FL=i;TCR-CD3 inh conf=43
C[n+]1c(-c2ccccc2)cc2c(=Cc3ccc([N+](=O)[O-])cc3)c3ccccc3n21	i	31	80	i	i	i	i	38
O=C1OC(c2ccc3ccccc3c2O)(c2ccc3ccccc3c2O)c2ccccc21	i	44	36	i	i	i	44	48
Cc1n[nH]c(C)c1S(=O)(=O)NCCc1cccc(F)c1	i	i	nt	i	i	nt	nt	nt
CS(=O)(=O)N1CCC(C(=O)NCC2COc3ccccc3O2)CC1 (stereo not drawn)	i	i	nt	i	i	nt	nt	nt
NC1=CC(=O)C(=O)c2ccccc21	i	i	i	i	i	i	nt	nt
CNC(=O)CSc1nc2nn(-c3ccccc3)c(=O)c-2c2n1CCCCC2	nt	nt	i	nt	nt	nt	nt	nt
